Measurements pooled from the literature.
Each line is one published result; the experiments were not run side by side.
Target: Calcium/calmodulin-dependent protein kinase type 1G (CAMK1G, Homo sapiens, UniProt Q96NX5)

The remaining binding of `COc1ncc2cc3ccccc3nc2c1C#N` is reported as 89% (cell-free assay, competition with immobilised ligand; 5 µM).
For `Cn1nc(C(=O)NCc2ccc(C(=O)O)cc2)cc1-c1ccc2[nH]ccc2c1`, the remaining binding was 89% (cell-free assay, competition with immobilised ligand; 0.1 µM).
For `C[C@@H](c1ccc(-n2cnc3c(N)ncnc32)cc1)N1CCc2nn(C)c(Cc3ccccc3)c2C1=O`, the remaining binding was 95% (binding, competition with immobilised ligand; 0.1 µM).
The remaining binding of `COc1ccc2cc(OCC3(C(=O)O)CN(C(=O)c4ccc(F)cc4)C3)ccc2c1` is reported as 100% (cell-free assay, competition with immobilised ligand; 1 µM).
`CN(C)c1nccc(-c2cnn3ncccc23)n1` has a remaining binding of 92% (binding, competition with immobilised ligand; 1 µM).
`O=C(c1ccc(Nc2ncc(Cl)c(-c3ccc(Cl)s3)n2)cc1)N1CCC(N2CCCC2)CC1` has a remaining binding of 80% (binding, competition with immobilised ligand; 1 µM).
`CNC(=O)[C@@H]1CC[C@@H](n2c(-c3ccc4cnccc4c3)nc3ccc(C(=O)NCc4cccc(C(N)=O)c4)cc32)C1` has a remaining binding of 98% (binding, competition with immobilised ligand; 1 µM).
`O=C(NC[C@@H]1[C@H]2CN(C(=O)OCc3cc(C(F)(F)F)cc(C(F)(F)F)c3)C[C@@H]12)c1ccc2[nH]nnc2c1` has a remaining binding of 100% (cell-free assay, competition with immobilised ligand; 1 µM).
With `O=C(c1ccc(Nc2nccc(-c3cc4ccccc4s3)n2)cc1)N1CCC(N2CCCC2)CC1` the remaining binding was 72% (binding, competition with immobilised ligand; 1 µM).
`Nc1ncc2c(n1)-c1c([nH]c3ccc(C#CC4CC4)cc13)CCCC2` has a remaining binding of 87% (binding, competition with immobilised ligand; 1 µM).
The remaining binding of `N#Cc1ccc(Nc2ccc3[nH]c(=O)[nH]c3c2)c(Cl)c1` is reported as 100% (cell-free assay, competition with immobilised ligand; 1 µM).
The remaining binding of `c1cnn2ncc(-c3ccnc(N4CCC45COC5)n3)c2c1` is reported as 100% (binding; 1 µM).
`c1cncc(-c2cccc(Nc3nccc(NC4CCCCC4)n3)c2)c1` has a remaining binding of 81% (binding, competition with immobilised ligand; 10 µM).
With `N[C@H]1CCN(c2nccc(-c3cnn4ncccc34)n2)C1` the remaining binding was 93% (binding, competition with immobilised ligand; 1 µM).
With `COc1cc(-c2cn(C3CCc4c(F)cccc4N(CC(F)(F)F)C3=O)nn2)ccc1-n1cnc(C)c1` (stereo not shown) the remaining binding was 100% (cell-free assay, competition with immobilised ligand; 1 µM).
With `F[C@@H]1CCN(c2nccc(-c3cnn4ncccc34)n2)C1` the remaining binding was 100% (binding; 1 µM).
`O=C(NCC1CCOCC1)c1n[nH]cc1NC(=O)c1c(F)cccc1F` gave a remaining binding of 96% (binding, competition with immobilised ligand; 1 µM).
For `C[C@@H]1CCN(c2nccc(-c3cnn4ncccc34)n2)C1`, the remaining binding was 91% (binding; 1 µM).
The remaining binding of `O=C(Nc1ccc(Oc2ccc(F)cc2)cc1)N1CCc2ncccc2[C@H]1c1ccc(F)cc1` is reported as 100% (cell-free assay, competition with immobilised ligand; 1 µM).
`CC1CCCN1c1nccc(-c2cnn3ncccc23)n1` (stereo not shown) has a remaining binding of 100% (binding, competition with immobilised ligand; 1 µM).
For `CC(=O)N1CCC(c2ccc(C(=O)NC(=N)N)cc2C(F)(F)F)CC1`, the remaining binding was 100% (cell-free assay, competition with immobilised ligand; 1 µM).
`O=C(NCCCN1CCOCC1)c1ccc(Nc2ncc(Cl)c(-c3ccc(Cl)s3)n2)cc1` gave a remaining binding of 74% (binding, competition with immobilised ligand; 1 µM).
